Consider 16 molecules from PubChem BioAssay.

The nature of test [1]: Her2 expression decrease, cell viability multiplex – SKBR3 breast tumor cells, AlphaScreen, ATP viability, primary screen (AID 461).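 For Her2 level: lower value means less Her2 protein in the cells.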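 For viability: percent of carrier control wells set as 100% viability.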 To be noted: SKBR3 Her2 protein level, 18-24 h, measured here: SKBR3 viability, ATP luminescence, at 10 µM. Background: Bead proximity is the source of the signal in Alpha formats.
For test [2], the target named is Receptor tyrosine-protein kinase erbB-2 (Homo sapiens) (UniProt P04626). The description is as above. To be noted: 18-24 h, at 10 µM, stronger effect = lower value.
Chain of Receptor tyrosine-protein kinase erbB-2 (Homo sapiens) (P04626 whole entry, looked up): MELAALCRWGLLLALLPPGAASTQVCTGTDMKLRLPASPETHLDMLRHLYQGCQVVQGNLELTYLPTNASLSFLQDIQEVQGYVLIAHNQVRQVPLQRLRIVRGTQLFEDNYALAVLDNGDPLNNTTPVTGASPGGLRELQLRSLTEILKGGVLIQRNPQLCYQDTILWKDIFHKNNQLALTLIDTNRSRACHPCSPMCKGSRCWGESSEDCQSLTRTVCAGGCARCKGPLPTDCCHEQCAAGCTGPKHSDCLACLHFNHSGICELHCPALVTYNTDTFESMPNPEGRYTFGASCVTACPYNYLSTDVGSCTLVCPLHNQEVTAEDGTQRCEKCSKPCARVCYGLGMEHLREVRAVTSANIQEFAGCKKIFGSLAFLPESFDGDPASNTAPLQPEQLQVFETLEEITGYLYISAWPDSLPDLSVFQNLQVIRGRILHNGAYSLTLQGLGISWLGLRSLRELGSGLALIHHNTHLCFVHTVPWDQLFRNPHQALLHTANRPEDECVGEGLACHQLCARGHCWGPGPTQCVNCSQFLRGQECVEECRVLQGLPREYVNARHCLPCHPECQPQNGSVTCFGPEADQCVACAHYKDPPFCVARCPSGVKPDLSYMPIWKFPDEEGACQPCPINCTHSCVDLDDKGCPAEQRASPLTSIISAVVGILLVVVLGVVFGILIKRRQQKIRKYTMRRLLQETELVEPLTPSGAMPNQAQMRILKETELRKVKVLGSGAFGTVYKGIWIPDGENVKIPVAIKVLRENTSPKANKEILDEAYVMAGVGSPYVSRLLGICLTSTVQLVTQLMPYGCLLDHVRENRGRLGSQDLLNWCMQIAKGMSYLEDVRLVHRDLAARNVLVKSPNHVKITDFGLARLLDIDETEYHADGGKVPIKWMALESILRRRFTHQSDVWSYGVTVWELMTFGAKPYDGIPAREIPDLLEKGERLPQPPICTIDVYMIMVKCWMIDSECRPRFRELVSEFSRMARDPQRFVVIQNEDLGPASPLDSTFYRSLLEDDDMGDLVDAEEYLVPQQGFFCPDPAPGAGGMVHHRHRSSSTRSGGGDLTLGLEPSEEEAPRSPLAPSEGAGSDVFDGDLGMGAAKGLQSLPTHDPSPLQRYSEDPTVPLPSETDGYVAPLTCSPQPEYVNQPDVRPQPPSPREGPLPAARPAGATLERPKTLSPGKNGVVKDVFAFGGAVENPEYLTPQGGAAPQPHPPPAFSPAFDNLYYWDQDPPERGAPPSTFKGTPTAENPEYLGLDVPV
Test [3] can be described thus: reduced viability of SK-BR-3 breast cancer cells – cell-based, 24 h, human, pilot screen (AID 572;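 active = viability at or below 10% of carrier control in both of two separate runs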;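 note: compound exposure lasted between 18 and 24 h rather than exactly 24 h; 100% = carrier-treated control wells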). To be noted: SK-BR-3 viability, CellTiter-Glo luminescence, at 10 µM, stronger effect = lower value.
The nature of test [4]: HUVEC growth inhibition – cell-based, human, primary screen (AID 575;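 active = viability at or below 30% in both replicate assays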;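 note: 100% = median of untreated cell wells with 0.1% DMSO on each plate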). The note with it: HUVEC proliferation, CellTiter-Glo luminescence, 72 h; at 10 µM; stronger effect = lower value. In a few lines:
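Assay system: primary human umbilical vein endothelial cells / Buffer or medium: endothelial basal medium with 2% FBS plus growth supplements / Compound dosing: one dose, 10 µM final, 0.1% DMSO / Timing: 72 h treatment at 37 °C / Signal: CTG luminescence / Benchmarks: 32 DMSO-only cell-control wells (high), 32 MePR drug-control wells (low) per plate / Plate: collagen-coated 384-well format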
A general note: ATP-based viability assays read luminescence as a measure of living cells.

Test [5] is described as follows: H69AR cell proliferation blockers – human, duplicate replicates, primary screen (AID 580;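 active = viability at or under a set limit in both replicates, limit being median viability minus 3 SD, cut at about 48% in these data, passing the limit was not always enough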;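 note: 100% = mean luminescence of untreated wells and 0% = no signal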). To be noted: H69AR lung tumor cells viability, ATP luminescence, 72 h; at 10 µM; stronger effect = lower value.
Test [6] is described as follows: MRP1 drug-resistance reversers in H69AR cells – cell-based, doxorubicin co-treatment, pilot screen (AID 601;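 active = viability loss from added drug above about 55%, and viability with drug at most 40%, in both replicates, limit read from the data, passing the limit was not always enough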). The note with it: CellTiter-Glo, 72 h, at 10 µM; for differential viability (reversal): stronger effect = higher value.
A short description of test [7]: yeast transport mutant growth inhibition pilot in 384-well plates, post-Golgi transport modulator project (AID 636; in the data active = inhibition above about 31%). The note with it: absorbance 615 nm, about 18 h, stronger effect = higher value.
Test [8] can be described thus: growth suppression of yeast trafficking mutant, preliminary HTS, modulators of trafficking downstream of Golgi apparatus project, 1536-format plate, OD 615 nm (AID 637; in the data active = inhibition above about 30%). To be noted: yeast transport mutant growth, absorbance 615 nm, 18 h; stronger effect = higher value.
Where [9] appears, read: H69AR cells + 2 uM doxorubicin, measured here: viability with 2 uM doxorubicin, stronger effect = lower value.
[10] abbreviates: H69AR cells, compound alone cytotoxicity.

Activity calls are given as the source filed them.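 Rule for the calls, unless noted: active = Her2 level under about 52% in both replicate screens, with viability over 70% of control (limit read from the data); inconclusive = Her2 under the limit in one screen only, or viability under 70%; inactive = Her2 level above the set limit.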

As to `C=CCC(NCc1ccco1)c1ccc(OC)cc1OC` (stereo not given), the viability in test [1] was 96%; in test [3], 96% (inactive); in test [4] it was 99.1% (inactive); in test [5] it was 93% (inactive); in test [6] (setting [9]), 85.3%; in test [6] (setting [10]), 93%. Moreover, the Her2 level in test [2] was 98.5% (inactive). The differential viability (reversal) in test [6] (H69AR cells + 2 uM doxorubicin) is 7.67% (inactive). Moreover, the inhibition is -4.08% (inactive) in test [7] and 0.36% (inactive) in test [8].

Regarding `c1ccc(Cc2ccc(OCCn3cncn3)cc2)cc1`, the viability in test [1] was 84%; in test [3] it was 84% (inactive); in test [4], 98.6% (inactive); in test [5] it was 95% (inactive); in test [6] (setting [9]), 80.4%; in test [6] (setting [10]), 95%. In addition, the Her2 level in test [2] is 108% (inactive). In addition, the differential viability (reversal) in test [6] (H69AR cells + 2 uM doxorubicin) was 14.6% (inactive). In addition, the inhibition is -3.92% (inactive) in test [7] and -7.38% (inactive) in test [8].

As for `CCOC(=O)C1=C(C)N=c2s/c(=C\c3cccn3C)c(=O)n2C1c1cccc(OC)c1OC` (stereo not given), the viability in test [1] was 89%; in test [3] it was 89% (inactive); in test [4], 75.7% (inactive); in test [5] it was 87.4% (inactive); in test [6] (setting [9]), 89%; in test [6] (setting [10]), 87.4%. Further, the Her2 level in test [2] is 87% (inactive). Further, the differential viability (reversal) in test [6] (H69AR cells + 2 uM doxorubicin) is -1.62% (inactive). Moreover, the inhibition in test [7] was -1.56% (inactive); in test [8], -2.13% (inactive).

In the case of `COc1cc(C(=O)Nc2ccc3c(c2)C(=O)N(CCC(=O)O)C3=O)cc(OC)c1OC`, the viability in test [1] was 97.5%; in test [3], 97.5% (inactive); in test [4], 98% (inactive); in test [5], 106% (inactive); in test [6] (setting [9]), 100%; in test [6] (setting [10]) it was 106%. Besides, in test [2], the Her2 level is 83% (inactive). In addition, the differential viability (reversal) in test [6] (H69AR cells + 2 uM doxorubicin) was 5.66% (inactive). For the same molecule, the inhibition in test [7] is -3.42% (inactive); in test [8] it was -2.86% (inactive).

In the case of `CCCCOc1cccc(NC(=O)CSc2nccn2C)c1`, the viability in test [1] was 107%; in test [3], 107% (inactive); in test [4], 99.9% (inactive); in test [5], 85.3% (inactive); in test [6] (setting [9]), 87.3%; in test [6] (setting [10]), 85.3%. Moreover, in test [2], the Her2 level is 81.5% (inactive). The differential viability (reversal) in test [6] (H69AR cells + 2 uM doxorubicin) is -1.98% (inactive). Moreover, the inhibition in test [7] is -7.03% (inactive); in test [8] it was 0.5% (inactive).

For the molecule `CC1CCN(CCCNC(=O)c2cn(C)c3ccc(S(=O)(=O)N4CCCC4)cc3c2=O)CC1`, the viability in test [1] is 90.5%; in test [3], 90.5% (inactive); in test [4], 96.9% (inactive); in test [5], 91% (inactive); in test [6] (setting [9]) it was 88%; in test [6] (setting [10]), 91%. The Her2 level in test [2] is 80% (inactive). Also, the differential viability (reversal) in test [6] (H69AR cells + 2 uM doxorubicin) is 3.01% (inactive). Further, the inhibition was -6.76% (inactive) in test [7] and 1% (inactive) in test [8].

In the case of `CCc1nc(N)c(C#N)c(-c2ccncc2)c1C`, the viability is 102% in test [1]; 102% (inactive) in test [3]; 89.2% (inactive) in test [4]; 102% (inactive) in test [5]; 80.6% in test [6] (setting [9]); 102% in test [6] (setting [10]). The Her2 level in test [2] was 95% (inactive). For the same molecule, the differential viability (reversal) in test [6] (H69AR cells + 2 uM doxorubicin) was 21.1% (inactive). The inhibition was -4.27% (inactive) in test [7] and -0.82% (inactive) in test [8].

Consider `CCOC(=O)C1C(=O)N(C(=O)c2ccc(OC)cc2)CC1c1ccccc1` (stereo not given), for which the viability is 91.5% in test [1]; 91.5% (inactive) in test [3]; 83.3% (inactive) in test [4]; 86.6% (inactive) in test [5]; 84.7% in test [6] (setting [9]); 86.6% in test [6] (setting [10]). For the same molecule, the Her2 level in test [2] was 94.5% (inactive). In test [6] (H69AR cells + 2 uM doxorubicin), the differential viability (reversal) was 1.9% (inactive). The inhibition is -0.65% (inactive) in test [7] and -5.41% (inactive) in test [8].

With `Cc1cc(C)c(NC(=O)C2CSCCS2)c(C)c1` (stereo not given), the viability was 90% in test [1]; 90% (inactive) in test [3]; 99.7% (inactive) in test [4]; 100% (inactive) in test [5]; 85.9% in test [6] (setting [9]); 100% in test [6] (setting [10]). Also, the Her2 level in test [2] was 79.5% (inactive). In test [6] (H69AR cells + 2 uM doxorubicin), the differential viability (reversal) is 14.1% (inactive). The inhibition in test [7] is -3.82% (inactive); in test [8], -7.17% (inactive).

For the molecule `Cc1ccc(C(C(=O)NC(C)(C)C)N(C(=O)c2csnn2)c2cccc(F)c2)o1` (stereo not given), the viability in test [1] was 83.5%; in test [3] it was 83.5% (inactive); in test [4], 103% (inactive); in test [5], 92.8% (inactive); in test [6] (setting [9]) it was 91.2%; in test [6] (setting [10]), 92.8%. For the same molecule, the Her2 level in test [2] is 97% (inactive). For the same molecule, in test [6] (H69AR cells + 2 uM doxorubicin), the differential viability (reversal) is 1.6% (inactive). Also, the values for the inhibition in test [7] and in test [8] were -3.6% (inactive) and 24.4% (inactive), respectively.

`Cc1cc(NS(=O)(=O)c2ccc(Nc3nc(-c4sc(N)nc4C)cs3)cc2)no1`: the viability was 104% in test [1]; 104% (inactive) in test [3]; 75.5% (inactive) in test [4]; 98% (inactive) in test [5]; 88.8% in test [6] (setting [9]); 98% in test [6] (setting [10]). The Her2 level in test [2] is 116% (inactive). Moreover, in test [6] (H69AR cells + 2 uM doxorubicin), the differential viability (reversal) is 9.14% (inactive). Moreover, the inhibition in test [7] is -4.08% (inactive); in test [8], -4% (inactive).

In the case of `COC(=O)Cn1c2c(c3cc(C)ccc31)CCCC2`, the viability was 83% in test [1]; 83% (inactive) in test [3]; 103% (inactive) in test [4]; 102% (inactive) in test [5]; 94.1% in test [6] (setting [9]); 102% in test [6] (setting [10]). Moreover, the Her2 level in test [2] was 99% (inactive). Besides, in test [6] (H69AR cells + 2 uM doxorubicin), the differential viability (reversal) was 8.28% (inactive). Besides, the inhibition in test [7] was -4.74% (inactive); in test [8], 4.75% (inactive).

As to `CCCc1cc(C(N)=O)c(NC(=O)c2ccco2)s1`, the viability in test [1] was 102%; in test [3] it was 102% (inactive); in test [4], 94.2% (inactive); in test [5] it was 87.3% (inactive); in test [6] (setting [9]), 93.3%; in test [6] (setting [10]), 87.3%. Further, in test [2], the Her2 level is 73.5% (inactive). The differential viability (reversal) in test [6] (H69AR cells + 2 uM doxorubicin) is -5.96% (inactive). Also, the inhibition in test [7] was -3.29% (inactive); in test [8], 1.15% (inactive).

Take `Cc1ccc2[nH]cc(C(=O)CN3CCC4(CC3)OCCO4)c2c1`: the viability in test [1] was 106%; in test [3], 106% (inactive); in test [4], 104% (inactive); in test [5], 92.2% (inactive); in test [6] (setting [9]), 90.5%; in test [6] (setting [10]), 92.2%. Also, in test [2], the Her2 level is 90% (inactive). The differential viability (reversal) in test [6] (H69AR cells + 2 uM doxorubicin) was 1.75% (inactive). The inhibition is -4.13% (inactive) in test [7] and -1.48% (inactive) in test [8].

Turning to `O=S(=O)(c1ccc2ccccc2c1)N(CC(O)CN1CCOCC1)c1ccccc1` (stereo not given), the viability is 87% in test [1]; 87% (inactive) in test [3]; 83.9% (inactive) in test [4]; 100% (inactive) in test [5]; 81% in test [6] (setting [9]); 100% in test [6] (setting [10]). In test [2], the Her2 level was 75.5% (inactive). Besides, the differential viability (reversal) in test [6] (H69AR cells + 2 uM doxorubicin) is 19% (inactive). For the same molecule, the inhibition in test [7] is -5.87% (inactive); in test [8] it was -1.13% (inactive).

`COc1ccc(OCc2cccc(C(=O)O)c2)cc1`: the viability in test [1] is 105%; in test [3], 105% (inactive); in test [4], 75.7% (inactive); in test [5], 88.1% (inactive); in test [6] (setting [9]) it was 81%; in test [6] (setting [10]), 88.1%. Besides, the Her2 level in test [2] is 78.5% (inactive). In test [6] (H69AR cells + 2 uM doxorubicin), the differential viability (reversal) is 7.06% (inactive). Further, the inhibition was -4.47% (inactive) in test [7] and 0.91% (inactive) in test [8].

As a reminder, the viability is a read-out of living cells in per cent, often relative to untreated cells. By inhibition is commonly meant the drop in the measured response relative to a control, in per cent.
